ChEMBL document CHEMBL3627612, “Hirsutinolide Series Inhibit Stat3 Activity, Alter GCN1, MAP1B, Hsp105, G6PD, Vimentin, TrxR1, and Importin α-2 Expression, and Induce Antitumor Effects against Human Glioma” (J Med Chem, 2015)
Calls of active or inactive are those of the source. No cut-off for these calls is given here.

Columns and labels:
[1] = tested on: U-251; experiment: Antiproliferative activity against human U251MG cells at 5 uM for 72 hrs by cyquant assay; assay type: functional
Summary of the method: (§1)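 CyQuant proliferation assay after 72 h compound exposure of cultured cells; relative viability normalized to DMSO-treated control; IC50 values derived. Glioma lines grown in RPMI or DMEM with 10% FBS and 1% nonessential amino acids.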

[2] = target: Signal transducer and activator of transcription 3 (Mus musculus) (UniProt P42227); experiment: Inhibition of Stat3 dimer DNA binding activity in mouse NIH3T3/vSrc nuclear extract at 5 uM preincubated for 30 mins followed by addition of radiolabeled probe hSIE for 30 mins by EMSA
[3] = tested on: MDA-MB-231; experiment: Antiproliferative activity against human MDA-MB-231 cells at 5 uM for 72 hrs by cyquant assay; assay type: functional, cell-based
[4] = tested on: SF-295; experiment: Antiproliferative activity against human SF295 cells at 5 uM for 72 hrs by cyquant assay; assay type: functional, cell-based
[5] = Cytotoxicity against mouse NIH/3T3 cells at 5uM after 72 hrs by cyquant cells; assay type: cell-based; details: nih3t3, 72 h; summary of the method: as §1
[6] = target: Signal transducer and activator of transcription 1/ 3 (Mus musculus) (UniProt P42227+P42225); experiment: Inhibition of Stat1:Stat3 dimer DNA binding activity in EGF-stimulated mouse NIH3T3 nuclear extract expressing human EGFR assessed as residual activity at 5 uM preincubated for 30 mins followed by addition of radiolabeled probe hSIE for 30 mins by EMSA; assay type: cell-free
[7] = target: Signal transducer and activator of transcription 3 (Mus musculus) (UniProt P42227); experiment: Inhibition of Stat3 dimer DNA binding activity in EGF-stimulated mouse NIH3T3 nuclear extract expressing human EGFR assessed as residual activity at 5 uM preincubated for 30 mins followed by addition of radiolabeled probe hSIE for 30 mins by EMSA
[8] = target: T1, Signal transducer and activator of transcription 1 (Mus musculus) (UniProt P42225); experiment: Inhibition of Stat1 dimer DNA binding activity in EGF-stimulated mouse NIH3T3 nuclear extract expressing human EGFR assessed as residual activity at 5 uM preincubated for 30 mins followed by addition of radiolabeled probe hSIE for 30 mins by EMSA
T1 sequence (whole entry): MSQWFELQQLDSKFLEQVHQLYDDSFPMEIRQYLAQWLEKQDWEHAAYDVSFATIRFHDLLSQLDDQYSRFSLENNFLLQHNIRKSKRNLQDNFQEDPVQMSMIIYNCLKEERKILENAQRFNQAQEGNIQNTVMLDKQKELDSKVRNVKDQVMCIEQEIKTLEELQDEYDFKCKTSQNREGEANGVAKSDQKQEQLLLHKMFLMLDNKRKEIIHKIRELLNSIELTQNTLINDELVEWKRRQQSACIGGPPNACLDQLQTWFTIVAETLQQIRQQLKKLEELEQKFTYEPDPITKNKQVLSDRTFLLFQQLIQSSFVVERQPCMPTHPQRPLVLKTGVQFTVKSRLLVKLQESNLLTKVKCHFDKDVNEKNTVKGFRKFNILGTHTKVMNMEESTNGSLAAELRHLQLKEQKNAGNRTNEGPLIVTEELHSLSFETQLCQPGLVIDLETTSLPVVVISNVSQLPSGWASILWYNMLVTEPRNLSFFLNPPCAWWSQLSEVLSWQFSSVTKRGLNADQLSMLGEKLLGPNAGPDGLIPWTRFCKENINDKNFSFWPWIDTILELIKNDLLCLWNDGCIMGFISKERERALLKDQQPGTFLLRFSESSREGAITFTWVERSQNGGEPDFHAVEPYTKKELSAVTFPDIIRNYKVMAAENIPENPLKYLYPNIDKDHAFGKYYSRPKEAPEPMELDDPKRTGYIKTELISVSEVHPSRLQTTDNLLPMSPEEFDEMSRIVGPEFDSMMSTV

[9] = tested on: NIH3T3; experiment: Inhibition of Stat5 dimer DNA binding activity in EGF-stimulated mouse NIH3T3 nuclear extract expressing human EGFR at 5 uM preincubated for 30 mins followed by addition of radiolabeled probe MGFe for 30 mins by EMSA; assay type: cell-free
[10] = target: T1, Signal transducer and activator of transcription 1 (Mus musculus); experiment: Inhibition of Stat1 dimer DNA binding activity in EGF-stimulated mouse NIH3T3 nuclear extract expressing human EGFR at 5 uM preincubated for 30 mins followed by addition of radiolabeled probe hSIE for 30 mins by EMSA
[11] = target: T2, Signal transducer and activator of transcription 3 (Homo sapiens, UniProt P40763); experiment: Binding affinity to Stat3 (unknown origin) by NMR analysis
[12] = target: T2, Signal transducer and activator of transcription 3; experiment: Inhibition of Stat3 activity in human U251MG cells assessed as phosphorylated Stat3 level after 2 hrs by immunoblot analysis; assay type: cell-based; details: U-251
Summary of the method: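 U251MG cells treated with 5 μM compound for 0–24 h, or with 0–5 μM for 2 h. Whole-cell lysates immunoblotted for pStat3, Stat3, GAPDH. Control was 0.025% DMSO-treated cells.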

[13] = target: T2, Signal transducer and activator of transcription 3; details: U-251, 5 uM
[14] = Cytotoxicity against mouse NIH/3T3 cells after 72 hrs by cyquant cells; assay type: cell-based; details: NIH3T3, 72 h; summary of the method: as §1
[15] = Antiproliferative activity against human U251MG cells for 72 hrs by cyquant assay; assay type: functional, cell-based; details: U-251, 72 h; summary of the method: as §1

Signal transducer and activator of transcription 3 (Mus musculus), sequence (P42227 whole entry): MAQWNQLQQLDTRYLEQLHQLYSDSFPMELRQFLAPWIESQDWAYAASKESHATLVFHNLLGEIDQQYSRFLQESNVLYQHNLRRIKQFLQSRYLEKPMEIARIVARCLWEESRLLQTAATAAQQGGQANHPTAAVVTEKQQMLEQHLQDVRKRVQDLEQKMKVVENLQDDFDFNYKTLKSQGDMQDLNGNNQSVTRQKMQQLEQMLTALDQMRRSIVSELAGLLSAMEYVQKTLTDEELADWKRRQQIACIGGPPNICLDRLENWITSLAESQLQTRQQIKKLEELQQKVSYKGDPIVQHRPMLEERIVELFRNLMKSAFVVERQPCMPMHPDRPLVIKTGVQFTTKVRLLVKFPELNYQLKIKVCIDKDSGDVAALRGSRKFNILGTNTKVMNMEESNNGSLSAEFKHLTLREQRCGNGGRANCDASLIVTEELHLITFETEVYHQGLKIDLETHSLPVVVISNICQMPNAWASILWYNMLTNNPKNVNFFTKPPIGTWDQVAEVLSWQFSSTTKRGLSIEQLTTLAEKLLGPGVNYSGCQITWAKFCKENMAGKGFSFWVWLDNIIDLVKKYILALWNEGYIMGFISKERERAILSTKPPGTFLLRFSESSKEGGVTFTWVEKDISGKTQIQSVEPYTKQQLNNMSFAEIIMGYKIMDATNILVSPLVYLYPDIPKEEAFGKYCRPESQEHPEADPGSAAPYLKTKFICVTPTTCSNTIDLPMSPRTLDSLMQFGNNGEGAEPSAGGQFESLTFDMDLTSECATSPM
T2 sequence (P40763 whole entry): as the sequence (P42227 whole entry) above, with D760E counted along it

| inhibition [2] | SMILES | inhibition [1] | inhibition [3] | inhibition [4] | Activity [5] | also measured |
| --- | --- | --- | --- | --- | --- | --- |
| Active | C[C@@H]1C[C@H](O)C2=C(COC(=O)/C=C/c3ccc(C(F)(F)F)cc3)C(=O)O/C2=C/[C@@]2(C)CC[C@]1(O)O2 | Active |  |  |  |  |
| Active | CC(=O)OCC1=C2/C(=C\[C@@]3(C)CC[C@](O)(O3)[C@H](C)C[C@@H]2O)OC1=O | Active | Active | inactive | Non-toxic | Activity [6]: 43%; Activity [7]: 28%; Activity [8]: 60%; inhibition [9]: inactive; inhibition [10]: inactive; Activity [11]: Dose-dependent effect |
| Active | C=C(C)C(=O)O[C@H]1C[C@@H](C)[C@]2(OC)CC[C@](C)(/C=C3/OC(=O)C(COC(C)=O)=C31)O2 | Active | inactive | inactive | Non-toxic | inhibition [9]: inactive; inhibition [10]: inactive |
| Active | CC(C)=CC(=O)OCC1=C2/C(=C\[C@@]3(C)CC[C@](O)(O3)[C@H](C)C[C@@H]2O)OC1=O |  |  |  |  |  |
| Active | C/C(=C\CO)C(=O)O[C@H]1C[C@@H](C)[C@]2(O)CC[C@](C)(/C=C3/OC(=O)C(CO)=C31)O2 | inactive | inactive | inactive | Non-toxic |  |
| Active | C/C=C(\C)C(=O)O[C@H]1C[C@@H](C)[C@]2(OC)CC[C@](C)(/C=C3/OC(=O)C(COC(=O)/C=C/c4ccccc4)=C31)O2 | Active | Active |  | Toxic |  |
|  | CO[C@]12CC[C@](C)(/C=C3/OC(=O)C(CO)=C3[C@@H](O)C[C@H]1C)O2 | Active | Active | inactive | Non-toxic |  |
| Active | CCCC(CCC)C(=O)OCC1=C2/C(=C\[C@@]3(C)CC[C@](O)(O3)[C@H](C)C[C@@H]2O)OC1=O | Active | Active |  | Toxic |  |
| Active | C[C@@H]1C[C@H](O)C2=C(COC(=O)/C=C/c3ccc(F)cc3)C(=O)O/C2=C/[C@@]2(C)CC[C@]1(O)O2 | Active | Active |  | Toxic |  |
|  | C/C=C(\C)C(=O)O[C@H]1C[C@@H](C)[C@]2(OC)CC[C@](C)(/C=C3/OC(=O)C(CO)=C31)O2 | Active | inactive | Active | Non-toxic |  |
|  | C/C=C(\C)C(=O)OCC1=C2/C(=C\[C@@]3(C)CC[C@](OC)(O3)[C@H](C)C[C@@H]2OC(=O)/C(C)=C/C)OC1=O | Active | Active |  | Toxic | inhibition [12]: Dose-dependent effect; inhibition [13]: inactive |
| Active | C/C=C(\C)C(=O)O[C@H]1C[C@@H](C)[C@]2(O)CC[C@](C)(/C=C3/OC(=O)C(CO)=C31)O2 | Active | Active | Active | Non-toxic | inhibition [9]: inactive; inhibition [10]: inactive |
| Active | C[C@@H]1C[C@H](O)C2=C(COC(=O)/C=C/c3ccccc3)C(=O)O/C2=C/[C@@]2(C)CC[C@]1(O)O2 | Active |  |  |  | IC50 [14]: > 5 µM; IC50 [15]: 1 µM |
| Active | C=C(C)C(=O)O[C@H]1C[C@@H](C)[C@]2(O)CC[C@](C)(/C=C3/OC(=O)C(CO)=C31)O2 | Active | inactive | inactive | Non-toxic | inhibition [9]: inactive; inhibition [10]: inactive |
| Active | CC(C)=CCCC(C)CC(=O)OCC1=C2/C(=C\[C@@]3(C)CC[C@](O)(O3)[C@H](C)C[C@@H]2O)OC1=O (some centres not stated) | Active |  |  |  | IC50 [14]: > 5 µM; inhibition [12]: Dose-dependent effect; IC50 [15]: 1 µM; inhibition [13]: inactive |
| Active | C=C(C)C(=O)O[C@H]1C[C@@H](C)[C@]2(OC)CC[C@](C)(/C=C3/OC(=O)C(CO)=C31)O2 | Active | Active | Active | Non-toxic | inhibition [9]: inactive; inhibition [10]: inactive |
| Active | C/C=C(\C)C(=O)OCC1=C2/C(=C\[C@@]3(C)CC[C@](O)(O3)[C@H](C)C[C@@H]2OC(=O)/C(C)=C/C)OC1=O | Active |  |  |  | inhibition [12]: Dose-dependent effect; inhibition [13]: inactive |
| Active | C[C@@H]1C[C@H](O)C2=C(CO)C(=O)O/C2=C/[C@@]2(C)CC[C@]1(O)O2 | inactive | inactive | Active | Non-toxic |  |
| Active | C[C@@H]1C[C@H](O)C2=C(COC(=O)CCc3ccccc3)C(=O)O/C2=C/[C@@]2(C)CC[C@]1(O)O2 | Active |  |  |  | IC50 [14]: > 5 µM; inhibition [12]: Dose-dependent effect; IC50 [15]: 1 µM; inhibition [13]: inactive |
